According to ChEMBL document CHEMBL1136923, “Highly potent, orally available anti-inflammatory broad-spectrum chemokine inhibitors” (J Med Chem, 2009):
Each block holds one molecule with its values, some of them ahead of it.

How the values were obtained:
[1] = target: C-C chemokine receptor type 2 (Homo sapiens) (UniProt P41597); test: Antagonist activity at CCR2 in human THP1 cells assessed as inhibition of CCL2-induced chemotaxis after 2 hrs by microtiter format trans-well migration assay; type: functional, cell-based; details: THP-1
Method in brief: (§1)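 Microtiter trans-well migration assay in Gey's balanced salt solution with 1 mg/mL endotoxin-free BSA, no fetal calf serum. Migration ran 2 h at 37 °C. Compounds dissolved in DMSO and added to both top and bottom compartments, final DMSO 1%.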

[2] = target: C-C chemokine receptor type 2 (Homo sapiens) (UniProt P41597); test: Antagonist activity at CCR2 in human THP1 cells assessed as inhibition of CCL2-induced chemotaxis at 1000 nM after 2 hrs by microtiter format trans-well migration assay; type: functional, cell-based; details: THP-1; method in brief: as §1
[3] = target: C-C chemokine receptor type 2 (Homo sapiens) (UniProt P41597); test: Antagonist activity at CCR2 in human THP1 cells assessed as inhibition of CCL2-induced chemotaxis at 100 nM after 2 hrs by microtiter format trans-well migration assay; type: functional, cell-based; details: THP-1; method in brief: as §1
[4] = target: C-C chemokine receptor type 2 (Homo sapiens) (UniProt P41597); test: Antagonist activity at CCR2 in human THP1 cells assessed as inhibition of CCL2-induced chemotaxis at 10 nM after 2 hrs by microtiter format trans-well migration assay; type: functional, cell-based; details: THP-1; method in brief: as §1
[5] = target: C-C chemokine receptor type 2 (Homo sapiens) (UniProt P41597); test: Antagonist activity at CCR2 in human THP1 cells assessed as inhibition of CCL2-induced chemotaxis at 1 nM after 2 hrs by microtiter format trans-well migration assay; type: functional, cell-based; details: THP-1; method in brief: as §1
[6] = target: C-C chemokine receptor type 2 (Homo sapiens) (UniProt P41597); test: Antagonist activity at CCR2 in human THP1 cells assessed as inhibition of CCL2-induced chemotaxis at 0.1 nM after 2 hrs by microtiter format trans-well migration assay; type: functional, cell-based; details: THP-1; method in brief: as §1
[7] = target: C-C chemokine receptor type 2 (Homo sapiens) (UniProt P41597); test: Antagonist activity at CCR2 in human THP1 cells assessed as inhibition of CCL2-induced chemotaxis at 0.01 nM after 2 hrs by microtiter format trans-well migration assay; type: functional, cell-based; details: THP-1; method in brief: as §1
Mus musculus [8] = test: Antiinflammatory activity in sc dosed mouse assessed as inhibition of LPS-induced TNFalpha upregulation measured 2 hrs after LPS challenge; type: functional
Mus musculus [9] = test: Antiinflammatory activity in sc dosed mouse assessed as inhibition of LPS-induced TNFalpha upregulation measured 2 hrs after LPS challenge relative to control; type: functional
Method in brief: (§2)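 Murine sublethal LPS endotoxemia screen. LPS is injected intraperitoneally and serum TNF-α is measured 2 h later as the end point. Compound is given subcutaneously or orally in a vehicle of 0.6% DMSO plus 1% carboxymethylcellulose (final concentrations) in sterile water. Values are % relative to control.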

Mus musculus [10] = test: Antiinflammatory activity in po dosed mouse assessed as inhibition of LPS-induced TNFalpha upregulation measured 2 hrs after LPS challenge; type: functional
Mus musculus [11] = test: Antiinflammatory activity in po dosed mouse assessed as inhibition of LPS-induced TNFalpha upregulation measured 2 hrs after LPS challenge relative to control; type: functional; method in brief: as §2
Mus musculus [12] = test: Antiinflammatory activity in mouse assessed as inhibition of LPS-induced TNFalpha upregulation at 0.0016 ug, sc measured 2 hrs after LPS challenge; type: functional
Method in brief: (§3)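 Murine sublethal endotoxemia: LPS given intraperitoneally, with serum TNF-α measured 2 h after the LPS injection as the end point. Compound was given subcutaneously or orally. Vehicle was 0.6% DMSO and 1% carboxymethylcellulose (final concentrations) in sterile water. Effect is reported as % relative to control.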

Mus musculus [13] = test: Antiinflammatory activity in mouse assessed as inhibition of LPS-induced TNFalpha upregulation at 0.0066 ug, sc measured 2 hrs after LPS challenge; type: functional; method in brief: as §3
Mus musculus [14] = test: Antiinflammatory activity in mouse assessed as inhibition of LPS-induced TNFalpha upregulation at 0.016 ug, sc measured 2 hrs after LPS challenge; type: functional; method in brief: as §3
Mus musculus [15] = test: Antiinflammatory activity in mouse assessed as inhibition of LPS-induced TNFalpha upregulation at 0.00016 mg, sc measured 2 hrs after LPS challenge; type: functional
Method in brief: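 Murine sublethal endotoxemia: LPS given intraperitoneally, serum TNF-α measured 2 h after LPS injection. Compound vehicle 0.6% DMSO plus 1% carboxymethylcellulose (final concentrations) in sterile water.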

Mus musculus [16] = test: Antiinflammatory activity in mouse assessed as inhibition of LPS-induced TNFalpha upregulation at 0.0016 mg, sc measured 2 hrs after LPS challenge; type: functional; method in brief: as §3
Mus musculus [17] = test: Antiinflammatory activity in mouse assessed as inhibition of LPS-induced TNFalpha upregulation at 0.016 mg, sc measured 2 hrs after LPS challenge; type: functional; method in brief: as §3
Mus musculus [18] = test: Antiinflammatory activity in mouse assessed as inhibition of LPS-induced TNFalpha upregulation at 540 pg, po measured 2 hrs after LPS challenge; type: functional; method in brief: as §2
Mus musculus [19] = test: Antiinflammatory activity in mouse assessed as inhibition of LPS-induced TNFalpha upregulation at 0.0027 ug, po measured 2 hrs after LPS challenge; type: functional; method in brief: as §3
Mus musculus [20] = test: Antiinflammatory activity in mouse assessed as inhibition of LPS-induced TNFalpha upregulation at 0.0186 ug, po measured 2 hrs after LPS challenge; type: functional; method in brief: as §3
Mus musculus [21] = test: Antiinflammatory activity in mouse assessed as inhibition of LPS-induced TNFalpha upregulation at 0.068 ug, po measured 2 hrs after LPS challenge; type: functional; method in brief: as §3
Mus musculus [22] = test: Antiinflammatory activity in mouse assessed as inhibition of LPS-induced TNFalpha upregulation at 0.75 ug, po measured 2 hrs after LPS challenge; type: functional; method in brief: as §3
Mus musculus [23] = test: Antiinflammatory activity in mouse assessed as inhibition of LPS-induced TNFalpha upregulation at 0.0186 mg, po measured 2 hrs after LPS challenge; type: functional; method in brief: as §3
[24] = Half life in Sprague-Dawley rat at 1 mg/kg, iv administered as single dose; type: ADME, organism-based; set-up: dose 1 mg/kg, route intravenous; details: in vivo
Method in brief: (§4)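 Male Sprague-Dawley rats, three per compound, receive a single intravenous dose in 5% DMSO in 0.9% saline. Food and water are given ad libitum. Plasma is taken at 5, 15, 30, 60, 120, 180, 240 and 480 min. Drug is measured by LC/MS/MS after extraction with 0.1% formic acid in acetonitrile. The curve is back-extrapolated to time zero assuming an initial volume of 0.26 L/kg.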

[25] = Clearance in Sprague-Dawley rat at 1 mg/kg, iv administered as single dose; type: ADME, organism-based; set-up: dose 1 mg/kg, route intravenous; details: in vivo; method in brief: as §4
[26] = Volume of distribution at steady state in Sprague-Dawley rat at 1 mg/kg, iv administered as single dose; type: ADME, organism-based; set-up: dose 1 mg/kg, route intravenous; details: in vivo, read-out: Vdss; method in brief: as §4
[27] = AUC (0 to t) in Sprague-Dawley rat at 1 mg/kg, iv administered as single dose; type: ADME, organism-based, Plasma; set-up: dose 1 mg/kg, route intravenous; details: Sprague-Dawley, plasma
Method in brief: (§5)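 Male Sprague-Dawley rats, three per compound per route, single dose. IV vehicle 5% DMSO in 0.9% saline; oral gavage vehicle 1% carboxymethylcellulose in 0.9% saline; fed ad libitum. Plasma taken 5–480 min post-dose, extracted with 0.1% formic acid in acetonitrile, quantified by LC/MS/MS (positive mode). AUC(0–t) by linear/log trapezoidal rule; IV curve back-extrapolated assuming initial volume 0.26 L/kg.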

[28] = Fractional bioavailability in Sprague-Dawley rat at 3 mg/kg, po administered as single dose; type: ADME, organism-based; details: in vivo
Method in brief: (§6)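 Male Sprague-Dawley rats, three per compound, receive a single oral dose by gavage in 1% carboxymethylcellulose in 0.9% saline, with food and water ad libitum. Plasma is sampled from 5 to 480 min and drug is quantified by positive-mode LC/MS/MS after acetonitrile/formic acid extraction. The lower limit of quantitation is about 2 ng/mL. Exposure is AUC(0→t) by the linear/log trapezoidal rule, and F is oral fractional bioavailability.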

[29] = Cmax in Sprague-Dawley rat at 3 mg/kg, po administered as single dose; type: ADME, organism-based; set-up: dose 3 mg/kg, route oral; details: in vivo; method in brief: as §6
[30] = AUC (0 to t) in Sprague-Dawley rat at 3 mg/kg, po administered as single dose; type: ADME, organism-based; set-up: dose 3 mg/kg, route oral; details: plasma; method in brief: as §5
Rattus norvegicus = test: Plasma concentration in Sprague-Dawley rat at 3 mg/kg, po administered as single dose; type: ADME, organism-based; set-up: dose 3 mg/kg, route oral; details: in vivo; method in brief: as §6

Sequence of C-C chemokine receptor type 2 (Homo sapiens) (P41597 whole entry, looked up): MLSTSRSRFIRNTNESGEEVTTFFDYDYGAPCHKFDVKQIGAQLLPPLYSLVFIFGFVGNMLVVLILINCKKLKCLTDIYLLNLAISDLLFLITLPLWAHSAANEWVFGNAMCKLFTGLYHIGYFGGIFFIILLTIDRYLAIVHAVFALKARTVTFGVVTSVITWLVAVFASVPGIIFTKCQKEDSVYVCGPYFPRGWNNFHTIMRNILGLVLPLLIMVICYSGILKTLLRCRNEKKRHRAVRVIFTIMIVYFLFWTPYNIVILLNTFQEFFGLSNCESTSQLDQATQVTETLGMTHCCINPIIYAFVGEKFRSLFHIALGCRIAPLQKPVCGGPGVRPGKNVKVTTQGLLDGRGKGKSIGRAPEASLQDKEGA

ED50 [1]: 9 nM
SMILES: CC(CCl)(CCl)C(=O)N[C@H]1CCCCNC1=O

ED50 [1]: 0.08 nM
SMILES: CC(C)CCC(C)(C)C(=O)N[C@H]1CCCCNC1=O

ED50 [1]: 0.07 nM
SMILES: CCC(C)(C)C(=O)N[C@H]1CCCCNC1=O

The next lines start with the molecule.

SMILES: CCCCCCCCCCC(C)(C)C(=O)N[C@@H]1CCCCNC1=O
ED50 [1]: 4.5 nM | inhibition [2]: 98.5% | inhibition [3]: 101% | inhibition [4]: 69% | inhibition [5]: 36% | inhibition [6]: 20% | inhibition [7]: 5%

SMILES: CC1(C(=O)N[C@H]2CCCCNC2=O)CCCCC1
ED50 [1]: 0.09 nM | inhibition [2]: 100% | inhibition [3]: 99% | inhibition [4]: 100% | inhibition [5]: 98% | inhibition [6]: 38% | ED50 (Mus musculus [8]): 0.33 µg/kg | inhibition (INH) (Mus musculus [9]): 90% | ED50 (Mus musculus [10]): 0.33 µg/kg | inhibition (INH) (Mus musculus [11]): 90% | inhibition (INH) (Mus musculus [12]): 11% | inhibition (INH) (Mus musculus [13]): 52% | inhibition (INH) (Mus musculus [14]): 71% | inhibition (INH) (Mus musculus [15]): 74% | inhibition (INH) (Mus musculus [16]): 73% | inhibition (INH) (Mus musculus [17]): 88% | inhibition (INH) (Mus musculus [18]): -1% | inhibition (INH) (Mus musculus [19]): 14% | inhibition (INH) (Mus musculus [20]): 64% | inhibition (INH) (Mus musculus [21]): 64% | inhibition (INH) (Mus musculus [22]): 70% | inhibition (INH) (Mus musculus [23]): 90% | half-life [24]: 11 min | clearance [25]: 55 mL/min/kg | Vd [26]: 0.6 L/kg | AUC(0-t) [27]: 48.3 ng·h/mL | bioavailability [28]: 5% | Cmax [29]: 3 ng/mL | AUC(0-t) [30]: 7.17 ng·h/mL | Cp (Rattus norvegicus): < 2 ng/mL
